From ChEMBL document CHEMBL2311404, “Synthesis, antibacterial activity and docking of 14-membered 9-O-(3-arylalkyl) oxime 11,12-cyclic carbonate ketolides” (2013)
≈ marks a conversion by molar mass, not a printed value.

How the values were obtained:
Assay type in all cases: functional
Staphylococcus hominis = assay: Antibacterial activity against methicillin-resistant, inducible MLS-resistant, coagulase-deficient Staphylococcus hominis E 3 by broth microdilution method
How it was run: (§1)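 Clinical isolates confirmed by 16S rDNA sequencing. MIC determined by broth microdilution following CLSI recommendations. Quality-control strains were S. aureus ATCC 29213 and S. pneumoniae ATCC 49619. Azithromycin and clarithromycin were run in parallel as reference agents.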

Staphylococcus aureus [1] = assay: Antibacterial activity against erythromycin-susceptible Staphylococcus aureus ATCC 29213 by broth microdilution method
How it was run: (§2)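 MIC by broth microdilution following CLSI recommendations. Clinical isolates were identified by 16S rDNA sequencing and labeled by genotype and phenotype. S. aureus ATCC 29213 and S. pneumoniae ATCC 49619 served as control strains, with azithromycin and clarithromycin as reference agents.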

Streptococcus pyogenes [2] = assay: Antibacterial activity against erythromycin-susceptible Streptococcus pyogenes A3 by broth microdilution method; how it was run: as §2
[3] = tested on: Staphylococcus epidermidis; assay: Antibacterial activity against methicillin-susceptible, inducible MLS-resistant Staphylococcus epidermidis E 1 by broth microdilution method; how it was run: as §1
[4] = tested on: Streptococcus dysgalactiae; assay: Antibacterial activity against erythromycin-resistant Streptococcus dysgalactiae A1 expressing efflux pump by broth microdilution method; how it was run: as §1
Staphylococcus aureus [5] = assay: Antibacterial activity against methicillin-resistant, inducible MLS-resistant Staphylococcus aureus PU 32 expressing ermA gene by broth microdilution method; how it was run: as §1
Streptococcus pneumoniae [6] = assay: Antibacterial activity against penicillin-resistant, constitutive MLS-resistant Streptococcus pneumoniae PU 11 expressing erm and mef genes by broth microdilution method; how it was run: as §1
[7] = tested on: Staphylococcus haemolyticus; assay: Antibacterial activity against methicillin-resistant, constitutive MLS-resistant, coagulase-deficient Staphylococcus haemolyticus PU 19 expressing ermA gene by broth microdilution method; how it was run: as §1
Streptococcus pneumoniae [8] = assay: Antibacterial activity against penicillin-susceptible Streptococcus pneumoniae PU 09 expressing mef gene by broth microdilution method; how it was run: as §2
[9] = tested on: Staphylococcus epidermidis; assay: Antibacterial activity against methicillin-resistant, constitutive MLS-resistant Staphylococcus epidermidis E 2 by broth microdilution method; how it was run: as §1
Streptococcus pneumoniae [10] = assay: Antibacterial activity against erythromycin-sensitive Streptococcus pneumoniae ATCC 49619 by broth microdilution method; how it was run: as §2
Streptococcus pyogenes [11] = assay: Antibacterial activity against constitutive MLS-resistant Streptococcus pyogenes A2 by broth microdilution method; how it was run: as §1
Streptococcus pneumoniae [12] = assay: Antibacterial activity against penicillin-susceptible, constitutive MLS-resistant Streptococcus pneumoniae PU 27 expressing erm gene by broth microdilution method; how it was run: as §1
Staphylococcus aureus [13] = assay: Antibacterial activity against methicillin-sensitive, inducible MLS-resistant Staphylococcus aureus PU 64 expressing ermA gene by broth microdilution method; how it was run: as §1
Staphylococcus aureus [14] = assay: Antibacterial activity against methicillin-resistant, constitutive MLS-resistant Staphylococcus aureus PU 20 expressing ermC gene by broth microdilution method; how it was run: as §1

Structure (SMILES) | MIC (Staphylococcus hominis) [µg/mL] | MIC (Staphylococcus aureus [1]) [µg/mL] | MIC (Streptococcus pyogenes [2]) [µg/mL] | MIC [3] [µg/mL] | MIC [4] [µg/mL] | MIC (Staphylococcus aureus [5]) [µg/mL] | MIC (Streptococcus pneumoniae [6]) [µg/mL] | MIC [7] [µg/mL] | MIC (Streptococcus pneumoniae [8]) [µg/mL] | MIC [9] [µg/mL] | MIC (Streptococcus pneumoniae [10]) [µg/mL] | MIC (Streptococcus pyogenes [11]) [µg/mL] | MIC (Streptococcus pneumoniae [12]) [µg/mL] | MIC (Staphylococcus aureus [13]) [µg/mL] | MIC (Staphylococcus aureus [14]) [µg/mL]
CC[C@H]1OC(=O)[C@H](C)C(=O)[C@H](C)[C@@H](O[C@@H]2O[C@H](C)C[C@H](N(C)C)[C@H]2O)[C@](C)(OC)C[C@@H](C)/C(=N\OCC#Cc2cccc3cnccc23)[C@H](C)[C@H]2OC(=O)O[C@@]21C | 0.125 (≈ 0.157 µM) | 0.064 (≈ 0.0806 µM) | ≤ 0.008 | 0.064 (≈ 0.0806 µM) | 0.125 (≈ 0.157 µM) | 0.125 (≈ 0.157 µM) | 32 (≈ 40.3 µM) | 64 (≈ 80.6 µM) | 0.125 (≈ 0.157 µM) | 64 (≈ 80.6 µM) | 0.016 (≈ 0.0202 µM) | 32 (≈ 40.3 µM) | 0.125 (≈ 0.157 µM) | – | –
CC[C@H]1OC(=O)[C@H](C)C(=O)[C@H](C)[C@@H](O[C@@H]2O[C@H](C)C[C@H](N(C)C)[C@H]2O)[C@](C)(OC)C[C@@H](C)/C(=N\OCC#Cc2ccnc3ccccc23)[C@H](C)[C@H]2OC(=O)O[C@@]21C | 0.25 (≈ 0.315 µM) | 0.5 (≈ 0.63 µM) | 0.016 (≈ 0.0202 µM) | 0.25 (≈ 0.315 µM) | 0.25 (≈ 0.315 µM) | 0.5 (≈ 0.63 µM) | 32 (≈ 40.3 µM) | 64 (≈ 80.6 µM) | 0.5 (≈ 0.63 µM) | 64 (≈ 80.6 µM) | 0.016 (≈ 0.0202 µM) | 32 (≈ 40.3 µM) | 1 (≈ 1.26 µM) | – | –
CC[C@H]1OC(=O)[C@H](C)C(=O)[C@H](C)[C@@H](O[C@@H]2O[C@H](C)C[C@H](N(C)C)[C@H]2O)[C@](C)(OC)C[C@@H](C)/C(=N\OCC#Cc2cnc3ccccc3c2)[C@H](C)[C@H]2OC(=O)O[C@@]21C | 0.25 (≈ 0.315 µM) | 0.25 (≈ 0.315 µM) | ≤ 0.008 | 0.25 (≈ 0.315 µM) | 0.5 (≈ 0.63 µM) | 0.5 (≈ 0.63 µM) | 64 (≈ 80.6 µM) | 128 (≈ 161 µM) | 0.5 (≈ 0.63 µM) | > 256 | ≤ 0.008 | 64 (≈ 80.6 µM) | 0.5 (≈ 0.63 µM) | 0.25 (≈ 0.315 µM) | 128 (≈ 161 µM)
CC[C@H]1OC(=O)[C@H](C)C(=O)[C@H](C)[C@@H](O[C@@H]2O[C@H](C)C[C@H](N(C)C)[C@H]2O)[C@](C)(OC)C[C@@H](C)/C(=N\OCC#Cc2ccc3ncccc3c2)[C@H](C)[C@H]2OC(=O)O[C@@]21C | 0.125 (≈ 0.157 µM) | 0.125 (≈ 0.157 µM) | ≤ 0.008 | 0.032 (≈ 0.0403 µM) | 0.25 (≈ 0.315 µM) | 0.125 (≈ 0.157 µM) | 64 (≈ 80.6 µM) | 64 (≈ 80.6 µM) | 0.25 (≈ 0.315 µM) | > 256 | 0.016 (≈ 0.0202 µM) | 64 (≈ 80.6 µM) | 0.25 (≈ 0.315 µM) | 0.125 (≈ 0.157 µM) | 64 (≈ 80.6 µM)
CC[C@H]1OC(=O)[C@H](C)C(=O)[C@H](C)[C@@H](O[C@@H]2O[C@H](C)C[C@H](N(C)C)[C@H]2O)[C@](C)(OC)C[C@@H](C)/C(=N\OC/C=C/c2cnc3ccccc3c2)[C@H](C)[C@H]2OC(=O)O[C@@]21C | 0.064 (≈ 0.0804 µM) | 0.25 (≈ 0.314 µM) | ≤ 0.008 | 0.032 (≈ 0.0402 µM) | 0.25 (≈ 0.314 µM) | 0.5 (≈ 0.628 µM) | 32 (≈ 40.2 µM) | > 256 | 0.25 (≈ 0.314 µM) | > 256 | 0.016 (≈ 0.0201 µM) | 32 (≈ 40.2 µM) | 0.125 (≈ 0.157 µM) | 0.064 (≈ 0.0804 µM) | > 256
CC[C@H]1OC(=O)[C@H](C)C(=O)[C@H](C)[C@@H](O[C@@H]2O[C@H](C)C[C@H](N(C)C)[C@H]2O)[C@](C)(OC)C[C@@H](C)/C(=N\OCCCc2cnc3ccccc3c2)[C@H](C)[C@H]2OC(=O)O[C@@]21C | 2 (≈ 2.51 µM) | 0.5 (≈ 0.627 µM) | 0.016 (≈ 0.0201 µM) | 0.5 (≈ 0.627 µM) | 0.5 (≈ 0.627 µM) | 1 (≈ 1.25 µM) | 64 (≈ 80.2 µM) | > 256 | 0.5 (≈ 0.627 µM) | > 256 | 0.064 (≈ 0.0802 µM) | 32 (≈ 40.1 µM) | 1 (≈ 1.25 µM) | 1 (≈ 1.25 µM) | > 256
CC[C@H]1OC(=O)[C@H](C)C(=O)[C@H](C)[C@@H](O[C@@H]2O[C@H](C)C[C@H](N(C)C)[C@H]2O)[C@](C)(OC)C[C@@H](C)/C(=N\OCCCc2cncc3ccccc23)[C@H](C)[C@H]2OC(=O)O[C@@]21C | 0.5 (≈ 0.627 µM) | 0.125 (≈ 0.157 µM) | 0.016 (≈ 0.0201 µM) | 0.25 (≈ 0.313 µM) | 0.25 (≈ 0.313 µM) | 0.5 (≈ 0.627 µM) | 32 (≈ 40.1 µM) | > 256 | 0.5 (≈ 0.627 µM) | > 256 | 0.032 (≈ 0.0401 µM) | 64 (≈ 80.2 µM) | 1 (≈ 1.25 µM) | 0.25 (≈ 0.313 µM) | > 256
CC[C@H]1OC(=O)[C@H](C)[C@@H](O[C@H]2C[C@@](C)(OC)[C@@H](O)[C@H](C)O2)[C@H](C)[C@@H](O[C@@H]2O[C@H](C)C[C@H](N(C)C)[C@H]2O)[C@](C)(O)C[C@@H](C)CN(C)[C@H](C)[C@@H](O)[C@]1(C)O [AZITHROMYCIN] | > 256 | 1 (≈ 1.34 µM) | 0.125 (≈ 0.167 µM) | > 256 | 32 (≈ 42.7 µM) | 8 (≈ 10.7 µM) | > 256 | > 256 | 8 (≈ 10.7 µM) | > 256 | 0.25 (≈ 0.334 µM) | > 256 | 64 (≈ 85.4 µM) | 8 (≈ 10.7 µM) | > 256
